Results taken from ChEMBL document CHEMBL1151851, “Antioxidant Lignans from the Fruits of Broussonetia papyrifera” (J Nat Prod, 2009).
Calls of active or inactive are those of the source. No cut-off for these calls is given here.

Legend:
[1] = tested on: Radical scavenging activity; assay: Antioxidant activity assessed as DPPH radical scavenging activity after 30 mins by spectrophotometry; type: functional
PC-12 = assay: Antioxidant activity against H2O2-induced impairment in rat PC12 cells at 0.16 to 100 uM after 3 hrs by MTT assay; type: functional, cell-based
Method in brief: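 PC12 cells in RPMI 1640 with 5% fetal calf serum, 10% horse serum, penicillin/streptomycin and 20 mM L-glutamine. Seeded at 1 × 10^6/mL, 24 h at 37 °C, 5% CO2. Then exposed to H2O2 (200 µM final) together with compound (0.16–100 µM final) for 3 h. PBS rinse, MTT 0.4 mg/mL for 4 h at 37 °C, DMSO solubilization, OD 570 nm. Viability %, n = 6, mean ± SD.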

## COc1cc(/C=C/CO)ccc1O[C@H](CO)[C@@H](O)c1ccc(O)cc1 (relative stereo) [CHUSHIZISINS B]
[1]
  IC50: 156 µM

## COC(c1ccc(O)cc1)[C@H]1CO[C@@H](c2ccc(O)cc2)[C@@H]1CO (relative stereo) [CHUSHIZISIN G]
[1]
  IC50: 281 µM

## COc1cc([C@H]2OC[C@H]3[C@@H]2CO[C@@H]3c2ccc(O)cc2)cc2c1O[C@H](c1ccc(O)cc1)[C@H]2CO (relative stereo)
PC-12
  Activity: Active

## COc1cc(/C=C/CO)ccc1O[C@H](CO)[C@H](O)c1ccc(O)cc1 (relative stereo) [CHUSHIZISINS A]
PC-12
  Activity: Active
[1]
  IC50: 237 µM

## COc1cc(CCCO)ccc1O[C@H](CO)[C@@H](O)c1ccc(O)cc1 (relative stereo) [CHUSHIZISINS D]
[1]
  IC50: 274 µM

## COc1cc(C(=O)[C@@H]2CO[C@H](c3ccc(O)cc3)[C@H]2CO)ccc1O[C@H](CO)[C@@H](O)c1ccc(O)cc1 (relative stereo)
PC-12
  Activity: Active

## COc1cc(C(=O)CCO)cc2c1O[C@H](c1ccc(O)cc1)[C@H]2CO (relative stereo)
PC-12
  Activity: Active

## COc1cc([C@H](O)[C@@H](CO)Oc2ccc(/C=C/CO)cc2OC)ccc1O (relative stereo)
PC-12
  Activity: Active
[1]
  IC50: 60.9 µM

## COc1cc(CCCO)cc2c1O[C@H](c1ccc(O)cc1)[C@H]2CO
PC-12
  Activity: Active
